Consider 24 sequences from the EternaBench riboswitch data.

For the series, the system named is MS2 coat protein. As to the kind of experiment: apparent Kd, MS2 coat protein; higher = weaker binding; RNA-MaP array; FMN 200 µM where present. An outline of the steps:
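SNAP-549-labelled MS2 coat protein, doubled from 0.7 or 1.5 nM to 3 µM, was titrated over designs transcribed by stalled E. coli RNA polymerase on Illumina sequencing-chip clusters. Titrations were run without and then with constant ligand in 100 mM Tris-HCl pH 7.5, 80 mM KCl, 4 mM MgCl2, BSA, DTT, yeast tRNA and Tween-20. The apparent Kd is the median of filtered per-cluster fits to green signal normalised to red-channel RNA signal and control-cluster median Fmax.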

The mark [1] stands for this setting: designed as: ON switch for flavin mononucleotide, no ligand.
Setting [2] is: ligand present: flavin mononucleotide, designed as: ON switch for flavin mononucleotide.
[3] abbreviates: designed as: OFF switch for flavin mononucleotide, no ligand.
The mark [4] stands for this setting: ligand present: flavin mononucleotide, designed as: OFF switch for flavin mononucleotide.

Regarding “UUUUUUUUACAGAAGGGAAUCAUGAUUUUUUGUUUUUACAUGAGGAUCACCCAUGUUUAUCUUUUUCAGGAUAUGUAUUUUUUU”, the apparent Kd (commonly the concentration giving half-maximal binding under the conditions of the assay) under setting [1] came out at 61.3 nM and the “apparent Kd” value under setting [2] worked out at 32 nM. “GGUCGCAAGUAAGGAUAUGCCUAGGAAACCUAGGCAGAAGGUACAUGAGGAUCACCCAUGUUAACGCAAAGCGAAUAAGCGACC”: the “apparent Kd” value under setting [3] is 15.8 nM and the “apparent Kd” value under setting [4] is 21.5 nM. Taken in the same sequence, the figures for “UUUUAACAUGAGGAUCACCCAUGUGAGGAUAUCGAAAUUUAUAUUAAUAUUUUUAUAUCGAGAAGGCACAUUUU” were 92.8 nM and 78.4 nM. Taken in the same sequence, the figures for “GAUUGAGAGCAGGAUAUCUUAGAAAUGUAUGAAAGAGAAGGGCUCACAUGAGGAUCACCCAUGUGGUCCUAGAU” were 32.7 nM and 256 nM. Turning to “CGUUUAUAUCGAGGAUAUAAGUCUAGGACAUGAGGAUCACCCAUGUAUGUCUUAGAAGGCGAUAUAAACAGCCUGUUACAGGCA”, the “apparent Kd” value runs as follows: under setting [1], 35.3 nM; under setting [2], 6.96 nM.

Consider “CUUUUGUGAGGAUAUCAGUAGUAAAAUAAUAAAAUAACUACUGAGAAGGCACAUGAGGAUCACCCAUGUUCCUC”, for which the “apparent Kd” value runs as follows: under setting [3], 32.5 nM; under setting [4], 161 nM.

As for “ACAUGGAAUACAGGAUAUGUAAGUUUUAAGUGGAUUGGUUAUUACUUUACAACAGAAGGGUAAUACAUGAGGAUCACCCAUGUA”, the “apparent Kd” value reads like this: under setting [1], 30.1 nM; under setting [2], 25.3 nM. For the sequence “GUCCUACAUGAGGAUCACCCAUGUCAGGAUAUGUAGCGUCCGGGCCAUAAGGCUCGGAGCAGAAGGGACAGGUG”, the “apparent Kd” value was 13.8 nM under setting [3] and 18.2 nM under setting [4]. The like results for “CUAUUUAAUGCCUCAUGUACAUGAGGAUCACCCAUGUUAACUUAGGAUAUAUUUAUAUUGAUAGAGUAGAAGGAAGUACUAUUU” were, in that order, 25.4 nM and 27.3 nM. The like results for “CUUCGACAUGAGGAUCACCCAUGUCAGGAUAUUGUGUAUCGGGUUUUUUACGGAAAGGCAAGAAGGGAUGUGUG” were, in that order, 29.7 nM and 24.8 nM.

Turning to “UGCGUACAAGCAAACAUGAGGAUCACCCAUGUGGUCUCAUGCGAGGAUAUCGGGAAGGAGGAUUCCGAGAAGGUGCGGUGAGCC”, the “apparent Kd” value by setting is: under setting [1], 116 nM; under setting [2], 27.9 nM. Regarding “GUGGUAUUCGUAGGAUAUCCGUCGCCACCGUGUGGAGAAGGACGAACAUGAGGAUCACCCAUGUAUCAUGGUGUGGGCGUUGUC”, the “apparent Kd” value is 149 nM under setting [3] and 148 nM under setting [4]. For “ACAUAAAUUCGAGGAUAUCGGUGAAAUAAUUUACGAGAAGGCGAUAAUAGUUAUAAACUUAUAGACAUGAGGAUCACCCAUGUA”, the “apparent Kd” value under setting [1] amounted to 31.6 nM and the “apparent Kd” value under setting [2] worked out at 32.4 nM. The like results for “GCAAUCGCAUGAGGAUAUGCUCGAGUUUAGAGAGCAGAAGGCAUGUCAUAAGACAUGAGGAUCACCCAUGUAGUUAAAAUGGCA” were, in that order, 39.9 nM and 9.42 nM. For the sequence “AAACCGCAAGGAUAUUGUGGCGCUGACAUGAGGAUCACCCAUGUGGUGCUAGUCCCGCUGCGAGAAGGUGUGUAAA”, the “apparent Kd” value under setting [3] amounted to 12.4 nM and the “apparent Kd” value under setting [4] was 26.8 nM. “GAUAGGACAGAGAAGGACGUAGCUAGAGAUACUAGCAUUAAGUCCUCAACAUGAGGAUCACCCAUGUAGGAUAUCUGUCCUAUC”: the “apparent Kd” value under setting [3] was 6.23 nM and the “apparent Kd” value under setting [4] worked out at 6.71 nM. The like results for “ACAUGAUAUGUAGGAUAUCACUACUUGUGUUAUAAAAUUGUAAUUUAGGAUUGAGAAGGACAUUUACAUGAGGAUCACCCAUGU” were, in that order, 14.7 nM and 11.6 nM. The like results for “GUAUCGUAUGUGAGGAUAUAUUUGUCCUUGGAUCUGUAGAAGGCACAUGAGGAUCACCCAUGUCCAAGUGGUCC” were, in that order, 27.6 nM and 27.7 nM. “GUGUAUCGCCUCGAGGAUAUCCUGUCAUGCACAUGAGGAUCACCCAUGUAAGAGCGAGUUUUUUGGGAGAAGGCGAGUUCUCGGU”: the “apparent Kd” value was found to be 90.3 nM under setting [1] and 30.4 nM under setting [2]. The like results for “AUAUUUGUGUAGAAGGUACGUGAUUAGUCAAAGUAAGGAUAUACUGACAUGAGGAUCACCCAUGUUUAAAUAGUUAAAUGUUCU” were, in that order, 10.9 nM and 8.01 nM. Turning to “CCGGAUAUGCAGGAUAUCGUAUCGGAUACGAUACGAGAAGGGUAUACAUGAGGAUCACCCAUGUGUCCUACCGG”, the “apparent Kd” value came to 22.8 nM under setting [3] and 31.5 nM under setting [4]. For “UGUUGUGAACAGAACAUGAGGAUCACCCAUGUGCACUCGUGUAAGGAUAUACAAUCGUAUGGAAAGUAGAAGGUACUAAUUAUG”, the “apparent Kd” value under setting [2] was 120 nM.

Turning to “AGUAAGAUGCAGAAGGUGUCAGCUAGUGCUACGACAUGAGGAUCACCCAUGUACUAGGUAGAGUACAAGGAUAUGCAUCUUACA”, the “apparent Kd” value was 23 nM under setting [1] and 6.15 nM under setting [2].

“CAACCACAUGAGGAUCACCCAUGUGAGGAUAUGAUACUAUGUACUUCGGUACAUAGUAUCAGAAGGCACAGGUG”: the “apparent Kd” value came out at 82 nM under setting [3] and 73.4 nM under setting [4].
